These results are taken from ChEMBL document CHEMBL1147096, “Activities of DL-alpha-difluoromethylarginine and polyamine analogues against Cryptosporidium parvum infection in a T-cell receptor alpha-deficient mouse model” (2007).

The subject of test [1] is Cryptosporidium parvum. The test can be described thus: Prevention of Cryptosporidium parvum infection in TCR alpha deficient-mouse pretreated with 50 mg/kg/day, po for 2 days prior to oocyst infection and continued for 5 days. The class given is functional, organism-based. An outline of the steps: (§1)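 Suckling TCR-α-deficient mice (6–8 per group) were treated once daily for 2 days, challenged with 2 × 10^4 oocysts, and treated for 5 more days at the same dose (20 or 50 mg/kg). Controls received PBS. Fecal oocyst shedding was checked 10 days after treatment by carbol fuchsin smear. Ileal and cecal H&E sections were scored 0–2 and analyzed by Fisher's exact test and ANOVA.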

The test system of test [2] is Cryptosporidium parvum. Kind of test: Anticryptosporidial activity against Cryptosporidium parvum infected TCR alpha deficient-mouse assessed as prevention of oocyst shedding at 134 mg/kg/day after 7 days. The class given is functional. An outline of the steps: (§2)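 Seven-day-old TCR-α-deficient mice were gavaged with 2 × 10^4 oocysts, and infection was confirmed in feces one week later. Treatment ran for 7 days: 20 or 134 mg/kg once daily, or 16 mg/kg twice daily. Controls received PBS. Seven days after treatment, fecal smears were stained with carbol fuchsin and scored for oocysts (×400). Ileal and cecal H&E sections were scored 0–2. Shedding was compared by Fisher's exact test.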

The test system of test [3] is Mus musculus. The test can be described thus: Activity of intestinal epithelial ODC in Swiss-Webster mouse at 0.2 mg, ip after 48 hrs. The class given is functional. An outline of the steps:
(§3)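 Swiss-Webster mice were dosed with CGC-11157 once daily at 20 mg/kg p.o. by feeding needle or 2 mg/kg i.p. They were killed at 48, 72 or 96 h. Intestines were washed in PBS (pH 6.7) and homogenized on ice in 40 mM Tris-HCl (pH 6.7). ODC was measured as 14CO2 trapped from L-[14C]ornithine in 0.2 M acetate (pH 6.5), 60 μM pyridoxal phosphate, 3 mg/ml BSA and 125 μg protein, 30 min at 37°C. Results are in nmol/min/mg protein ± SD.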

Test [4] concerns Mus musculus. Kind of test: Ratio of intestinal epithelial ODC activity to SSAT activity in Swiss-Webster mouse at 0.2 mg, ip after 96 hrs. The class given is functional. The method in brief: (§4)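 The ratio was calculated from ODC (14CO2 release from [14C]ornithine) and SSAT (acetylation of spermine by [14C]acetyl-CoA) specific activities. Both were measured in intestinal homogenates from Swiss-Webster mice dosed once daily with CGC-11157 p.o. or i.p. and sampled at 48, 72 or 96 h.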

The test system of test [5] is Mus musculus. Kind of test: Ratio of intestinal epithelial ODC activity to SSAT activity in Swiss-Webster mouse at 2 mg, po after 48 hrs. The class given is functional. The method in brief:
as §4

In test [6] the test system is Cryptosporidium parvum. The test can be described thus: Anticryptosporidial activity against Cryptosporidium parvum infected TCR alpha deficient-mouse assessed as prevention of oocyst shedding at 20 mg/kg/day after 7 days. The class given is functional. The method in brief: as §2
Test [7] concerns Mus musculus. The test can be described thus: Activity of intestinal epithelial SSAT in Swiss-Webster mouse at […], ip after 96 hrs. The class given is functional. The method in brief: (§5)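 Intestinal homogenates came from Swiss-Webster mice given CGC-11157 once daily (20 mg/kg p.o. or 2 mg/kg i.p.) and killed at 48, 72 or 96 h. SSAT was measured as [1-14C]acetyl-CoA incorporation into monoacetylspermine in Bicine (pH 8.0), with 16.5 μM labeled plus 1 mM acetyl-CoA, 2 mM spermine and 100 μg protein, 60 min at 37°C. Products were bound on cellulose phosphate discs and counted. Results are in nmol/min/mg protein ± SD.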

Test [8] concerns Cryptosporidium parvum. The test can be described thus: Anticryptosporidial activity against Cryptosporidium parvum infected TCR alpha deficient-mouse assessed as prevention of oocyst shedding at 16 mg/kg twice a day after 7 days. The class given is functional. An outline of the steps:
as §2

In test [9] the test system is Mus musculus. Kind of test: Ratio of intestinal epithelial ODC activity to SSAT activity in Swiss-Webster mouse at 2 mg, po after 96 hrs. The class given is functional. The method in brief:
as §4

For test [10], the system named is Mus musculus. The test can be described thus: Activity of intestinal epithelial ODC in Swiss-Webster mouse at 0.2 mg, ip after 72 hrs. The class given is functional. The method in brief:
as §3

Test [11] concerns Mus musculus. Kind of test: Activity of intestinal epithelial ODC in Swiss-Webster mouse at […], ip after 96 hrs. The class given is functional. The method in brief:
as §3

In test [12] the test system is Mus musculus. Kind of test: Ratio of intestinal epithelial ODC activity to SSAT activity in Swiss-Webster mouse at 0.2 mg, ip after 48 hrs. The class given is functional. The method in brief:
as §4

For test [13], the system named is Mus musculus. The test can be described thus: Ratio of intestinal epithelial ODC activity to SSAT activity in Swiss-Webster mouse at 2 mg, po after 72 hrs. The class given is functional. An outline of the steps: as §4
Test [14] deals with Cryptosporidium parvum. The test can be described thus: Prevention of Cryptosporidium parvum infection in TCR alpha deficient-mouse pretreated with 20 mg/kgday, po for 2 days prior to oocyst infection and continued for 5 days. The class given is functional. The following applies: dose 20 mg/kg. An outline of the steps:
as §1

The subject of test [15] is Mus musculus. The test can be described thus: Ratio of intestinal epithelial ODC activity to SSAT activity in Swiss-Webster mouse at 0.2 mg, ip after 72 hrs. The class given is functional. An outline of the steps: as §4
Test [16] deals with Mus musculus. Kind of test: Activity of intestinal epithelial SSAT in Swiss-Webster mouse at 0.2 mg, ip after 48 hrs. The class given is functional. An outline of the steps: as §5
Test [17] concerns Mus musculus. The test can be described thus: Activity of intestinal epithelial SSAT in Swiss-Webster mouse at […], ip after 72 hrs. The class given is functional. An outline of the steps:
as §5

Test [18] has as its system Cryptosporidium parvum. The test can be described thus: Effect on infection of HCT8 cells by Cryptosporidium parvum […] isolated from mouse treated with 134 mg/kg/day for 7 days assessed as viability of […]. The class given is functional, organism-based. An outline of the steps: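 Oocysts were recovered from TCR-α-deficient mice that had been infected, then treated with 134 mg/kg once daily for 7 days. Viability was judged by whether the oocysts could establish infection in an HCT-8 cell monolayer in vitro.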

Active and inactive are the calls of the source. The calls are words filed in the database; no cut-off is given here.

For the molecule `CCNCCCNC/C=C\CNCCCNCC`, the outcome with Cryptosporidium parvum [1] was Active. For the same molecule, the Activity result in the test on Cryptosporidium parvum [2] is “Toxic”.
In the case of `CCNCCCCNCCCCNCCCCNC/C=C\CNCCCCNCCCCNCCCCNCC`, the Activity is 0.079 nmol/mg/min with Mus musculus [3]; 50% in the test with Cryptosporidium parvum [6]; 0.04 nmol/mg/min with Mus musculus [7]; 50% in the test with Cryptosporidium parvum [8]; 0.034 nmol/mg/min with Mus musculus [10]; 0.16 nmol/mg/min in the test on Mus musculus [11]. For the same molecule, the Activity with Cryptosporidium parvum [14] is 50%; in the test on Mus musculus [16], 0.081 nmol/mg/min; in the test with Mus musculus [17] it was 0.034 nmol/mg/min. The Ratio is listed as 4 in the test on Mus musculus [4]; 0.99 in the test with Mus musculus [5]; 2.9 in the test on Mus musculus [9]; 0.97 in the test on Mus musculus [12]; 1.55 in the test on Mus musculus [13]; 1 with Mus musculus [15].
Turning to `CCNCCCCNCCCCNCCCCNCCCCNC/C=C/CNCCCCNCCCCNCCCCNCCCCNCC`, in the test with Cryptosporidium parvum [18], the result was inactive.
For `NCCCC(N)(C(=O)O)C(F)F` (racemic) [EFLORNITHINE], the Activity in the test with Cryptosporidium parvum [6] is 33%.
